Measured values as given in article PMC5248591 (Journal of Clinical Pharmacology, 2016).
“And” between values parts separate entries of the source, which are not always exact repeats. Equal entries are not always repeated. Where two headings read alike, the source gives them in different places.

Key:
relapsed CLL = conditions: cited from earlier work
[1] = tested on: fMLP‐mediated basophil degranulation; test: fMLP‐induced basophil degranulation; format: cell-based, human
[2] = tested on: PMA/PKC‐induced B‐cell activation; test: PMA‐induced B‐cell activation; format: cell-based, human
[3] = tested on: opRBC‐induced (FcγR) neutrophil ROS generation; test: Neutrophil oxidative burst induced by opRBC in whole blood in vitro; format: cell-based, human
[4] = SAD study: plasma and urine pharmacokinetics after a single oral dose; format: in vivo, human; conditions: for Ae0‐96 / fe0‐96: urine, mean (SD); for Tmax / half-life / Cmax / AUC(0-t): human, plasma
[5] = Safety and tolerability, SAD study
[6] = format: in vivo, human; conditions: for Fluctuation / Ae0‐24 / fe0‐24 / t1/2 / Cmax: mean (SD); for Ae0‐24 / fe0‐24: urine; for CL renal: urine and plasma
[7] = tested on: FcγR‐mediated DC activation; test: Dendritic cell activation by opsonized sheep red blood cells; format: cell-based, human; conditions: immature DCs from healthy donors, in vitro
In short: (§1)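 Cells (0.5 × 10⁶/well) were preincubated 1 h with test compound, then stimulated overnight with 1 μg/mL LPS or antibody-opsonized sheep RBCs. CD80/86 and MHCII were read by flow cytometry; values are % of vehicle, n = 5.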

[8] = tested on: BCR/LYN‐mediated pSYK Y352; test: BCR signaling specificity control, pSYK Y352 in B cells, whole blood; format: cell-based, human
ZAP70 = conditions: read-out: ZAP70 IC50; purified kinase assay; cited from earlier work
[9] = Safety and tolerability, MAD study; format: in vivo, human
PMA‐induced pERK Y204 = test: Rat whole blood phospho‐flow: PMA‐induced pERK Y204; format: cell-based; conditions: 5 μM
[10] = tested on: PMA‐induced T‐cell activation (PKC‐dependent); test: T‐cell activation; format: cell-based, human; conditions: MAD, steady state after 10 once‐daily doses
[11] = tested on: CD3/CD28‐induced T‐cell activation (ZAP70‐dependent); test: T‐cell activation; format: cell-based, human; conditions: MAD, steady state after 10 once‐daily doses
hind‐paw inflammation = conditions: rat CIA, p < 0.05, cited from earlier work
[12] = tested on: LPS‐induced DC activation; test: Dendritic cell activation by LPS; format: cell-based, human; conditions: in vitro; 1 μM in Figure 5C
In short: as §1

[13] = tested on: PMA/PKC‐mediated pERK Y204; test: PMA‐induced pERK Y204 in B cells, specificity control, whole blood; format: cell-based, human; conditions: SAD 200‐ and 300‐mg cohorts combined
DLBCL = conditions: phase 2 study in DLBCL; cited from earlier work
[14] = tested on: serum levels of CCL3 and CCL4; conditions: cited from earlier work
[15] = MAD, all dose levels, data not shown
[16] = SAD 200‐ and 300‐mg cohorts combined

c1cn2cc(-c3ccc4cn[nH]c4c3)nc(Nc3ccc(N4CCOCC4)cc3)c2n1 [GS9973]
Duration of response (relapsed CLL; majority of responding patients): greater than 6 months
patients achieving decreased adenopathy (relapsed CLL; phase 2, relapsed CLL): 94.5%
patients having experienced a partial response (relapsed CLL; phase 2, relapsed CLL): 61.5%

CC(=O)O.NC(=O)c1cnc(N[C@@H]2CCCC[C@@H]2N)nc1Nc1cccc(-n2nccn2)c1 [PRT062607, 4‐((3‐(2H‐1,2,3‐triazol‐2‐yl)phenyl)amino)‐2‐(((1R,2S)‐2‐aminocyclohexyl)amino)pyrimidine‐5‐carboxamide acetate]
effect on fMLP stimulation (SYK‐independent) [1, 15]: no effect
inhibition of fMLP‐mediated basophil degranulation [1, 16]: No inhibition
effect on PMA stimulation (SYK‐independent) [2, 15]: no effect
inhibition of PMA‐induced B‐cell activation [2, 16]: no inhibition
opRBC‐induced ROS formation, concentration‐dependent ([3]; replicate experiments, different donors): inhibited
opRBC‐induced ROS generation ([3]; whole blood pretreated with 4 μM): completely abrogated
Intersubject variability (%CV) of Cmax and AUClast ([4]; SAD, 6 out of 7 dose cohorts): < 40%
Ae0‐96 ([4]; SAD, single oral 30 mg): 0.4 (0.3) mg
fe0‐96 ([4]; SAD, single oral 30 mg): 1.5 (0.9) %
Ae0‐96 ([4]; SAD, single oral 100 mg): 2.4 (0.5) mg
fe0‐96 ([4]; SAD, single oral 100 mg): 2.4 (0.5) %
Ae0‐96 ([4]; SAD, single oral 200 mg): 4.3 (0.8) mg
fe0‐96 ([4]; SAD, single oral 200 mg): 2.2 (0.4) %
Ae0‐96 ([4]; SAD, single oral 300 mg): 7.0 (2.0) mg
fe0‐96 ([4]; SAD, single oral 300 mg): 2.3 (0.7) %
Ae0‐96 ([4]; SAD, single oral 400 mg): 20.2 (14.3) mg
fe0‐96 ([4]; SAD, single oral 400 mg): 5.1 (3.6) %
Tmax ([4]; oral): 1 to 4 h
half-life ([4]; oral): 57 to 94 h
Cmax ([4]; po, 3 mg): 1.5 ng/mL
Tmax ([4]; po, 3 mg): 1 h
AUC(0-t) ([4]; po, 10 mg): 150 ng·h/mL
Cmax ([4]; po, 10 mg): 10.5 ng/mL
Tmax ([4]; po, 10 mg): 1 h
half-life ([4]; po, 10 mg): 57.1 h
AUC(0-t) ([4]; po, 30 mg): 878 ng·h/mL
Cmax ([4]; po, 30 mg): 42.9 ng/mL
Tmax ([4]; po, 30 mg): 1 h
half-life ([4]; po, 30 mg): 56.7 h
AUC(0-t) ([4]; po, 100 mg): 5400 ng·h/mL
Cmax ([4]; po, 100 mg): 263 ng/mL
Tmax ([4]; po, 100 mg): 2 h
half-life ([4]; po, 100 mg): 69.8 h
AUC(0-t) ([4]; po, 200 mg): 13700 ng·h/mL
Cmax ([4]; po, 200 mg): 629 ng/mL
Tmax ([4]; po, 200 mg): 2 h
half-life ([4]; po, 200 mg): 77.2 h
AUC(0-t) ([4]; po, 300 mg): 11800 ng·h/mL
Cmax ([4]; po, 300 mg): 558 ng/mL
Tmax ([4]; po, 300 mg): 2.1 h
half-life ([4]; po, 300 mg): 93.8 h
AUC(0-t) ([4]; po, 400 mg): 22300 ng·h/mL
Cmax ([4]; po, 400 mg): 996 ng/mL
Tmax ([4]; po, 400 mg): 4 h
half-life ([4]; po, 400 mg): 65.1 h
overall safety and tolerability ([5]; SAD and MAD, entire range of doses): safe and well tolerated
serious adverse events ([5]; SAD, 3 to 400 mg): no serious adverse events
number of reported TEAEs ([5]; SAD, 200‐mg dose group): 15
subject incidence of TEAEs ([5]; SAD, 200‐mg dose group): 67%
number of reported TEAEs ([5]; SAD, 300‐mg dose group): 7
subject incidence of TEAEs ([5]; SAD, 300‐mg dose group): 67%
number of reported TEAEs ([5]; SAD, 400‐mg dose group): 3
subject incidence of TEAEs ([5]; SAD, 400‐mg dose group): 17%
moderate intensity TEAEs (dizziness, headache, musculoskeletal pain) ([5]; SAD, all PRT062607 doses): 3
subjects with abdominal pain ([5]; SAD, all PRT062607 doses): 3 subjects
subjects with diarrhea ([5]; SAD, all PRT062607 doses): 3 subjects
subjects with dizziness ([5]; SAD, all PRT062607 doses): 3 subjects
subjects with headache ([5]; SAD, all PRT062607 doses): 6 subjects
subjects with nausea ([5]; SAD, all PRT062607 doses): 3 subjects
subjects with rhinitis ([5]; SAD, all PRT062607 doses): 2 subjects
number of TEAEs ([5]; SAD, all subjects receiving PRT062607): 37
subjects reporting TEAEs ([5]; SAD, all subjects receiving PRT062607 (17/42)): 40%
Fluctuation ([6]; MAD day 10, 11 mg once daily): 90.7 (43.9) %
Tmax ([6]; MAD day 10, 11 mg once daily, median (min, max)): 1.5 (0.5, 2.0) Hours
Ae0‐24 ([6]; MAD day 10, 11 mg once daily): 0.4 (0.1) mg
fe0‐24 ([6]; MAD day 10, 11 mg once daily): 3.3 (1.3) %
Fluctuation ([6]; MAD day 10, 33 mg once daily): 88.0 (15.9) %
Tmax ([6]; MAD day 10, 33 mg once daily, median (min, max)): 1.5 (1.0, 2.1) Hours
Ae0‐24 ([6]; MAD day 10, 33 mg once daily): 1.3 (0.0) mg
fe0‐24 ([6]; MAD day 10, 33 mg once daily): 4.0 (0.1) %
Fluctuation ([6]; MAD day 10, 66 mg once daily): 98.8 (24.1) %
t1/2 ([6]; MAD day 10, 66 mg once daily): 61.3 Hours and 61.3 (10.2) Hours
Tmax ([6]; MAD day 10, 66 mg once daily, median (min, max)): 4.0 (2.0, 4.0) Hours
Ae0‐24 ([6]; MAD day 10, 66 mg once daily): 3.7 (0.6) mg
fe0‐24 ([6]; MAD day 10, 66 mg once daily): 5.6 (1.0) %
Fluctuation ([6]; MAD day 10, 110 mg once daily): 92.8 (30.7) %
t1/2 ([6]; MAD day 10, 110 mg once daily): 75.3 Hours and 75.3 (11.2) Hours
Tmax ([6]; MAD day 10, 110 mg once daily, median (min, max)): 3.0 (3.0, 6.0) Hours
Ae0‐24 ([6]; MAD day 10, 110 mg once daily): 6.96 (1.7) mg
fe0‐24 ([6]; MAD day 10, 110 mg once daily): 6.3 (1.5) %
intersubject variability (CV%) for exposure parameters ([6]; MAD steady state, all dose cohorts): ≤ 45%
steady state achieved ([6]; MAD, trough levels days 4, 7, 8, 9, 10): ≤ 7 days
Tmax ([6]; human, plasma, oral): 1.5 to 4 h
AUC ([6]; human, plasma, oral, 11 mg): 507 ng·h/mL
Cmax ([6]; human, plasma, oral, 11 mg, MAD day 10, 11 mg once daily): 32.6 ng/mL
AUC ([6]; human, plasma, oral, 33 mg): 1810 ng·h/mL
Cmax ([6]; human, plasma, oral, 33 mg, MAD day 10, 33 mg once daily): 118 ng/mL
AUC ([6]; human, plasma, oral, 66 mg): 4630 ng·h/mL
Cmax ([6]; human, plasma, oral, 66 mg, MAD day 10, 66 mg once daily): 317 ng/mL
AUC ([6]; human, plasma, oral, 110 mg): 8490 ng·h/mL
Cmax ([6]; human, plasma, oral, 110 mg, MAD day 10, 110 mg once daily): 557 ng/mL
CL renal ([6]; human, oral, 11 mg): 0.2 mL/min/kg
CL renal ([6]; human, oral, 33 mg): 0.2 mL/min/kg
CL renal ([6]; human, oral, 66 mg): 0.2 mL/min/kg
CL renal ([6]; human, oral, 110 mg): 0.2 mL/min/kg
effect on FcγR‐mediated (opRBC) DC activation, surface CD80/86 and MHCII [7]: inhibited
inhibition of BCR‐mediated pSYK Y352 [8, 16]: No consistent inhibition
inhibition of LYN‐mediated pSYK ([8]; SAD study, versus plasma concentration): No concentration‐dependent inhibition
IC50 (ZAP70): 1050 nM
serious adverse events ([9]; 11 to 110 mg once daily for 10 days): no SAEs
AEs considered by the investigator related to the study drug ([9]; 71 of 96 AEs): 74%
number of AEs reported ([9]; all PRT062607 doses): 96
subjects reporting AEs ([9]; all PRT062607 doses (13 subjects)): 54.2%
inhibition of PMA‐induced pERK Y204 (PMA‐induced pERK Y204): inability
effect on PMA‐induced T‐cell activation [10]: no effect
effect on CD3/CD28‐induced T‐cell activation [11]: no effect
% inhibition hind paw inflammation (hind‐paw inflammation; 10 mg/kg): 55%
% inhibition hind paw inflammation (hind‐paw inflammation; 15 mg/kg): 90%
inhibition of LPS‐induced DC activation [12]: No inhibition
inhibition of PMA‐mediated pERK Y204 [13]: No consistent inhibition

COc1cc(Nc2ncc(F)c(Nc3ccc4c(n3)N(COP(=O)(O)O)C(=O)C(C)(C)O4)n2)cc(OC)c1OC [fostamatinib]
overall response rate (DLBCL): 3%

C=CC(=O)N1CCC[C@@H](n2nc(-c3ccc(Oc4ccccc4)cc3)c3c(N)ncnc32)C1 [ibrutinib]
inhibition of serum CCL3 and CCL4 markers [14]: > 90%
